Test [1] addresses T1, M-phase inducer phosphatase 1 (Homo sapiens, UniProt P30304).
T1 sequence (P30304 whole entry): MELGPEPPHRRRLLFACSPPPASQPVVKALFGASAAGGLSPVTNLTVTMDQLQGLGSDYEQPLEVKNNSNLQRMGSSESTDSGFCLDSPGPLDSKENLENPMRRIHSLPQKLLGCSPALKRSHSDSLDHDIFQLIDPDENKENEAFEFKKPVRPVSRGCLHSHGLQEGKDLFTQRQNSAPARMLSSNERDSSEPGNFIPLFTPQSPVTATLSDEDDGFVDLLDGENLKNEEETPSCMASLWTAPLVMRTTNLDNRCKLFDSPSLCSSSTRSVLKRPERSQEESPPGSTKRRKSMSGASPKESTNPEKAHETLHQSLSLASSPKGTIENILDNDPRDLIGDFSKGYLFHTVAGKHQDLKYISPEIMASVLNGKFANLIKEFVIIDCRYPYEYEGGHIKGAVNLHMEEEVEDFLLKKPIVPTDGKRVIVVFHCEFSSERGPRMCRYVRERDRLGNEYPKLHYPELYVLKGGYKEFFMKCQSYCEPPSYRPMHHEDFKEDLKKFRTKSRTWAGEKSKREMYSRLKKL
The experiment in a line: Inhibition of N-terminal His-tagged Cdc25a catalytic domain expressed in Escherichia coli BL21(DE3) using 3-O-Methylfluorescein phosphate as substrate by secondary plot analysis. In outline: (§1)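 Steady-state kinetics of the Cdc25a and Cdc25b catalytic domains with varying OMFP and several arylstibonate concentrations. Run at 20 °C in 100 mM Tris pH 7.4 with 2 mM DTT, after a 10 min RT enzyme–inhibitor preincubation. Fluorescence read at ex 485/em 525 nm. Michaelis–Menten plots give apparent Km and Vmax; secondary plots give Ki.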

Test [2] addresses T2, M-phase inducer phosphatase 2 (Homo sapiens, UniProt P30305).
T2 sequence (P30305 whole entry): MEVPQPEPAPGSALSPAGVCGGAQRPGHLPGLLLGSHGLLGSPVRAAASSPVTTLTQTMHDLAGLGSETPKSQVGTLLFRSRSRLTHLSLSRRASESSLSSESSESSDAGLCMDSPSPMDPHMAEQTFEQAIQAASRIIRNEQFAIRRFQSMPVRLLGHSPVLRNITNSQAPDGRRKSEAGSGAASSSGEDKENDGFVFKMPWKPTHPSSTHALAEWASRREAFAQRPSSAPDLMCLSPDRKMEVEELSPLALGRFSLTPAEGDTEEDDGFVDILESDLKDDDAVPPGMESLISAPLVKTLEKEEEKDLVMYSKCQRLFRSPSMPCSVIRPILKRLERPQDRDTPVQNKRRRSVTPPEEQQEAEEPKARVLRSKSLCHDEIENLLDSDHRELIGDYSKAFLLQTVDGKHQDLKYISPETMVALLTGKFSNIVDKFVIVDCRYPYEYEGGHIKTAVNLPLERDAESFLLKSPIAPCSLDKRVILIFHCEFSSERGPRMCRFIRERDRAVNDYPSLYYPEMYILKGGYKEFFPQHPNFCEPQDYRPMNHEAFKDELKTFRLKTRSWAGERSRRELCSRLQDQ
Nature of the test: Inhibition of N-terminal His-tagged Cdc25b catalytic domain expressed in Escherichia coli BL21(DE3) using 3-O-Methylfluorescein phosphate as substrate incubated for 10 mins prior to substrate addition by fluorometry. In outline: (§2)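 OMFP phosphatase assay, 20 °C, in 100 mM Tris pH 7.4 with 2 mM DTT. OMFP is taken from a 20 mM DMSO stock and diluted in 1% DMSO. It is used near each enzyme's KM, which is determined beforehand. Enzyme and arylstibonate are preincubated 10 min at RT, then OMFP is added. OMF release is read by fluorescence (ex 485, em 525 nm). Dose-response curves give IC50.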

Test [3] has as its target T3, M-phase inducer phosphatase 3 (Homo sapiens, UniProt P30307).
T3 sequence (P30307 whole entry): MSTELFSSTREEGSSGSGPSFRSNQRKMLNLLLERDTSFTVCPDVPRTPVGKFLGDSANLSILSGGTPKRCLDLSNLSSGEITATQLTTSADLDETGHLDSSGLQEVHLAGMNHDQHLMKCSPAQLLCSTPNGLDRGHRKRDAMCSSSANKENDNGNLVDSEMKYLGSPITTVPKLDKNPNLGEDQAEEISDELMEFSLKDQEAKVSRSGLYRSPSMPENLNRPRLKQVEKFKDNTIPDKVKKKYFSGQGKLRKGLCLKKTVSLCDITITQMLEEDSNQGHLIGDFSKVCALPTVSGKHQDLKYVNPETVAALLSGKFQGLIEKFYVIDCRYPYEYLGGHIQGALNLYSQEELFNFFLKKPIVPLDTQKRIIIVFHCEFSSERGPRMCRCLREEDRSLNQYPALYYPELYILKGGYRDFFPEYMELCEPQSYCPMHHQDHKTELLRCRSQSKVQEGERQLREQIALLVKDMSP
Nature of the test: Inhibition of N-terminal His-tagged Cdc25c catalytic domain expressed in Escherichia coli BL21(DE3) using 3-O-Methylfluorescein phosphate as substrate incubated for 10 mins prior to substrate addition by fluorometry. Put shortly: as §2

Test [4] has as its target T4, Receptor-type tyrosine-protein phosphatase beta (Homo sapiens, UniProt P23467). Nature of the test: Inhibition of PTP-beta receptor using […] as substrate by colorimetric analysis.
Test [5] concerns the target T5, Dual specificity protein phosphatase 6 (Homo sapiens, UniProt Q16828).
T5 sequence (Q16828 whole entry): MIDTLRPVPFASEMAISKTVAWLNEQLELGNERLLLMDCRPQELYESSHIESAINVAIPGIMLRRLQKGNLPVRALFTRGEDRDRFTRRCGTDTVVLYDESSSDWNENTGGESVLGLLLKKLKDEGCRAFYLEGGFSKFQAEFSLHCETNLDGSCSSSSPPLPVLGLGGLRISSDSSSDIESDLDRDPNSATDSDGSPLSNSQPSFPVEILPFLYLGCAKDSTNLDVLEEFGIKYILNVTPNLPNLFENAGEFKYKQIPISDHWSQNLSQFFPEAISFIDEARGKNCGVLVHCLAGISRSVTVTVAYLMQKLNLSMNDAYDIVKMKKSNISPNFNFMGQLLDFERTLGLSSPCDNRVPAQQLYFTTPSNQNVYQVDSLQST
The experiment in a line: Inhibition of MKP3 using 3-O-Methylfluorescein phosphate as substrate incubated for 10 mins prior to substrate addition by fluorometry. Put shortly: as §2

Test [6] addresses T6, Tyrosine-protein phosphatase non-receptor type 1 (Homo sapiens, UniProt P18031).
T6 sequence (P18031 whole entry): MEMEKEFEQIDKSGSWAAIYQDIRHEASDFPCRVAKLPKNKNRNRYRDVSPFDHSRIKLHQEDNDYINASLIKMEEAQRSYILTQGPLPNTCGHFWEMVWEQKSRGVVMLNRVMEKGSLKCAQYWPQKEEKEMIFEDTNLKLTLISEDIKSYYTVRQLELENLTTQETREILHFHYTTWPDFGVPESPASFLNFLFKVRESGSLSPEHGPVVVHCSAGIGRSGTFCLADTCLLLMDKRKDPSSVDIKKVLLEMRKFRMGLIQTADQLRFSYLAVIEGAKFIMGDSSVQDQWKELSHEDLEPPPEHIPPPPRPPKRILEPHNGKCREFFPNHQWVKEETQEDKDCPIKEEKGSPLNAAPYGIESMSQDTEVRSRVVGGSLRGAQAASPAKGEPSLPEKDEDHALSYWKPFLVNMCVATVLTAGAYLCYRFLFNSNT
The experiment in a line: Inhibition of PTP1B using 3-O-Methylfluorescein phosphate as substrate incubated for 10 mins prior to substrate addition by fluorometry. Put shortly: as §2

Test [7] deals with Phosphatidylinositol 3,4,5-trisphosphate 3-phosphatase and dual-specificity protein phosphatase PTEN (Homo sapiens, UniProt P60484). The experiment in a line: Inhibition of human PTEN using 3-O-Methylfluorescein phosphate as substrate incubated for 10 mins prior to substrate addition by fluorometry. In outline:
as §2

Test [8] concerns the target T1, M-phase inducer phosphatase 1. The experiment in a line: Inhibition of N-terminal His-tagged Cdc25a catalytic domain expressed in Escherichia coli BL21(DE3) using 3-O-Methylfluorescein phosphate as substrate incubated for 10 mins prior to substrate addition by fluorometry. Put shortly: as §2
Test [9] concerns the target T2, M-phase inducer phosphatase 2. The experiment in a line: Inhibition of N-terminal His-tagged Cdc25b catalytic domain expressed in Escherichia coli BL21(DE3) using 3-O-Methylfluorescein phosphate as substrate by secondary plot analysis. Put shortly:
as §1

Test [10] addresses T4, Receptor-type tyrosine-protein phosphatase beta. The experiment in a line: Inhibition of PTP-beta receptor using 3-O-Methylfluorescein phosphate as substrate incubated for 10 mins prior to substrate addition by fluorometry. In outline: as §2
Test [11] has as its target T7, Phosphatidylglycerophosphatase and protein-tyrosine phosphatase 1 (Homo sapiens, UniProt Q8WUK0).
T7 sequence (Q8WUK0 whole entry): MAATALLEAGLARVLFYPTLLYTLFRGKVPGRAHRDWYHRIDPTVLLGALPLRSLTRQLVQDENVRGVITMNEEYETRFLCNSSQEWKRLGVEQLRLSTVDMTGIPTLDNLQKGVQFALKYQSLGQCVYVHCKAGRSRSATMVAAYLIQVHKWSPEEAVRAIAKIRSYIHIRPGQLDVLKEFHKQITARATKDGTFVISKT
Nature of the test: Inhibition of PTPMT1 using 3-O-Methylfluorescein phosphate as substrate incubated for 10 mins prior to substrate addition by fluorometry. In outline: as §2

Test [12] deals with Dual specificity protein phosphatase 3 (Homo sapiens, UniProt P51452). The experiment in a line: Inhibition of human recombinant His-tagged VHR using 3-O-Methylfluorescein phosphate as substrate incubated for 10 mins prior to substrate addition by fluorometry. In outline:
as §2

T4 sequence (P23467 whole entry): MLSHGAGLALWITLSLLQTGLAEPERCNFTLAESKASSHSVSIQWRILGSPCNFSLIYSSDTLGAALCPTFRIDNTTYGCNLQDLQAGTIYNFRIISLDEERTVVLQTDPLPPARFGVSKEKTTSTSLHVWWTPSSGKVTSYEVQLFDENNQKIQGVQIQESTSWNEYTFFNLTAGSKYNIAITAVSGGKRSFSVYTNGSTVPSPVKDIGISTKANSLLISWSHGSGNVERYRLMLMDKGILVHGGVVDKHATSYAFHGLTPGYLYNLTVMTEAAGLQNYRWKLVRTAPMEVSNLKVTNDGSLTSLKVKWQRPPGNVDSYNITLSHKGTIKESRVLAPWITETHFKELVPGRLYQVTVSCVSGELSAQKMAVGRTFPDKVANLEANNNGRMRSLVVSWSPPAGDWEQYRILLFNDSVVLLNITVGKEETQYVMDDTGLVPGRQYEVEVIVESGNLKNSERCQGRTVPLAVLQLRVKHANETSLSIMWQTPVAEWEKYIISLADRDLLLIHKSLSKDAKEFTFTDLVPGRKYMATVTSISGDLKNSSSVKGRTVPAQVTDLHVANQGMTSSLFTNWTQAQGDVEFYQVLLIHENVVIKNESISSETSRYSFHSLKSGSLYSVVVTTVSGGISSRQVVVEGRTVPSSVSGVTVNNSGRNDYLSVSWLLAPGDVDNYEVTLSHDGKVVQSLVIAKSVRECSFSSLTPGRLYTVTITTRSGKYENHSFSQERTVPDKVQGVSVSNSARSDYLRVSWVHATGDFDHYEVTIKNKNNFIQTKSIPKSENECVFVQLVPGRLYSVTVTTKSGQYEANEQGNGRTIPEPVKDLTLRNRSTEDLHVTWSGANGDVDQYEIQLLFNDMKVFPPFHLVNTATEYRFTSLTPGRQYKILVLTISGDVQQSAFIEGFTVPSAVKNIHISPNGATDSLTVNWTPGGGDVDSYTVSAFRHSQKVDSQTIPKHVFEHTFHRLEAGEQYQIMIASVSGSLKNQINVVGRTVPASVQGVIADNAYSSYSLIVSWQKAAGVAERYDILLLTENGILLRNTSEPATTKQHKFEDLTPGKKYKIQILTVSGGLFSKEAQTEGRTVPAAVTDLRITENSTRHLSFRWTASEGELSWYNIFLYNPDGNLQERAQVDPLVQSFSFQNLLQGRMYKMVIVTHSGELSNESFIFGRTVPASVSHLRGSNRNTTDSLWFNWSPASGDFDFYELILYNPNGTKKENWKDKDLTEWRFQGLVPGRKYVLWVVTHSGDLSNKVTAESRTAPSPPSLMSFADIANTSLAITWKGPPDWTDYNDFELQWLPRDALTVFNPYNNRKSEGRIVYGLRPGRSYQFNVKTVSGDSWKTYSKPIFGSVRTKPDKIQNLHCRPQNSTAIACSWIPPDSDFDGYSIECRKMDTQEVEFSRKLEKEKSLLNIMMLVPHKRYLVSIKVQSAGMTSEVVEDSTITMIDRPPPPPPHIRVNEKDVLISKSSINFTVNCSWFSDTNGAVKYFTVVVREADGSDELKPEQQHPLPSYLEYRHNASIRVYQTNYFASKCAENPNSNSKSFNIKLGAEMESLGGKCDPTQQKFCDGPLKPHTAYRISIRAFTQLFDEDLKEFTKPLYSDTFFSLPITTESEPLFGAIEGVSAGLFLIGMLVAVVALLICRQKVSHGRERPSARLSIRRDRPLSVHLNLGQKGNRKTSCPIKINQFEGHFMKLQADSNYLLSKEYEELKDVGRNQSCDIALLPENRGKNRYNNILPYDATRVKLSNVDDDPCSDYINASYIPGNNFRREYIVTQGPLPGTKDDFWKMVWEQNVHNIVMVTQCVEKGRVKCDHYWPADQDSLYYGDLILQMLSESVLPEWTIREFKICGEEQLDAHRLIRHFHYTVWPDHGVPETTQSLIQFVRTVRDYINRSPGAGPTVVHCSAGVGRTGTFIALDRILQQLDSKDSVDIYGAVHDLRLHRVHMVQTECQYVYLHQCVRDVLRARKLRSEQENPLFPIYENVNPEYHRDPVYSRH
Sequence of Phosphatidylinositol 3,4,5-trisphosphate 3-phosphatase and dual-specificity protein phosphatase PTEN (P60484 whole entry): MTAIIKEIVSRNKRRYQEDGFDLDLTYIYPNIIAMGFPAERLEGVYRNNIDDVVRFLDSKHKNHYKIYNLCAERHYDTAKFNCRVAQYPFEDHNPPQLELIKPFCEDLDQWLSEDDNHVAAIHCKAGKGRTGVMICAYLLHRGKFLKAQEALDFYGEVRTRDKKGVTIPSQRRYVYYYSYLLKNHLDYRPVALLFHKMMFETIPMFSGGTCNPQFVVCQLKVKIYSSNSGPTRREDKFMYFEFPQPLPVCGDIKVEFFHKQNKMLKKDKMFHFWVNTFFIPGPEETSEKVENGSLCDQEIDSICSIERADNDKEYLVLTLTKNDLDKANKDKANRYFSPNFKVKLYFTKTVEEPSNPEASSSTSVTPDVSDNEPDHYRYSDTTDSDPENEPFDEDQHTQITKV
Sequence of Dual specificity protein phosphatase 3 (P51452 whole entry): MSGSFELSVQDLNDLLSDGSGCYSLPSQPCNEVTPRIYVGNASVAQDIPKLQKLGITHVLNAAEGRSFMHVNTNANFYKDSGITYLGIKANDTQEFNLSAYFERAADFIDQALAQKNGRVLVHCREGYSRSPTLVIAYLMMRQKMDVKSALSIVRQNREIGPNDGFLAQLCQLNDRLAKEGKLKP

As to `O=C(O)CCc1ccc[c]([Sb](=[O])([OH])[OH])c1`, the Ki (as a rule, a dissociation constant, usually derived from enzyme kinetics or from competition with a known ligand) in test [1] amounted to 1.7 µM; in test [9] it was 4.7 µM. The IC50 – broadly, the midpoint of a concentration-inhibition curve – was 5.67 µM in test [2]; > 100 µM in [3]; 0.1 µM in test [4]; > 100 µM in [5]; > 100 µM in [6]; 8.87 µM in test [7]. Besides, the IC50 in test [8] is 3.15 µM; in test [10] it was 1.62 µM; in test [11] it was 13.4 µM; in [12] it was > 100 µM.
Consider `O=C(O)/C=C/c1ccc[c]([Sb](=[O])([OH])[OH])c1` [(2E)-3-{3-[dihydroxy(oxo)--stibanyl]phenyl}prop-2-enoic acid], for which the Ki came out at 0.072 µM in [1] and 0.369 µM in [9]. Further, the IC50 in test [2] was 0.6 µM; in test [3] it was > 10 µM; in test [4] it was 0.1 µM; in test [5], > 10 µM; in [6], 7.93 µM; in test [7], 10 µM. Moreover, the half-maximal inhibitory concentration (IC50) in [8] is 0.11 µM; in test [10], 0.77 µM; in [11], 1.62 µM; in test [12], > 10 µM.

The values are drawn from BindingDB's records for doi:10.1016/j.bmc.2012.05.040 (Imperial College, 2012).
